Assay results taken from ChEMBL document CHEMBL1287652, “QSAR modeling, synthesis and bioassay of diverse leukemia RPMI-8226 cell line active agents” (2010).

Experiments:
Assay type in all cases: functional
KM12 = experiment: Antitumor activity against human KM12 cells after 48 hrs by sulforhodamine B assay; details: KM12, 48 h
How it was run: (§1)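 Cells were grown in RPMI-1640 with 5% FBS and 2 mM L-glutamine, plated at 5000–40,000 cells/well, and preincubated for 24 h. A time-zero plate was TCA-fixed. Compounds were added from DMSO stock at five concentrations for 48 h at 37 °C. Cells were fixed with TCA (adherent 10%, suspension 16%) and stained with SRB, and A515 was read. GI50 and TGI were calculated from Tz, control and test absorbances.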

NCI-H226 = experiment: Antitumor activity against human NCI-H226 cells after 48 hrs by sulforhodamine B assay; details: NCI-H226, 48 h
How it was run: (§2)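 Cells were cultured in RPMI-1640 (5% FBS, 2 mM L-glutamine), pre-incubated for 24 h with time-zero plates TCA-fixed, then exposed for 48 h to five serial dilutions. The SRB read-out at 515 nm used time-zero, control and test absorbances. GI50 solves [(Ti−Tz)/(C−Tz)]×100 = 50 (net protein increase). TGI is the concentration giving 100% growth inhibition.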

OVCAR-4 = experiment: Antitumor activity against human OVCAR4 cells after 48 hrs by sulforhodamine B assay; details: OVCAR-4, 48 h; how it was run: as §2
UACC-257 = experiment: Antitumor activity against human UACC257 cells after 48 hrs by sulforhodamine B assay; details: UACC-257, 48 h
How it was run: (§3)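 Cells grown in RPMI-1640 with 5% FBS and 2 mM glutamine, plated and preincubated 24 h; time-zero plates TCA-fixed. Five-level serial dilutions added, 48 h at 37 °C. TCA fixation, SRB staining, absorbance 515 nm. GI50 derived from [(Ti−Tz)/(C−Tz)]×100 = 50; TGI is concentration giving 100% growth inhibition.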

SK-MEL-5 = experiment: Antitumor activity against human SK-MEL-5 cells after 48 hrs by sulforhodamine B assay; details: SK-MEL-5, 48 h; how it was run: as §2
NCI-H23 = experiment: Antitumor activity against human NCI-H23 cells after 48 hrs by sulforhodamine B assay; details: NCI-H23, 48 h; how it was run: as §2
BT-549 = experiment: Antitumor activity against human BT549 cells after 48 hrs by sulforhodamine B assay; details: BT-549, 48 h; how it was run: as §1
CAKI-1 = experiment: Antitumor activity against human Caki1 cells after 48 hrs by sulforhodamine B assay; details: CAKI-1, 48 h; how it was run: as §1
HT-29 = experiment: Antitumor activity against human HT-29 cells after 48 hrs by sulforhodamine B assay; details: HT-29, 48 h; how it was run: as §1
UACC-62 = experiment: Antitumor activity against human UACC62 cells after 48 hrs by sulforhodamine B assay; details: UACC-62, 48 h; how it was run: as §3
HCT-15 = experiment: Antitumor activity against human HCT15 cells after 48 hrs by sulforhodamine B assay; details: HCT-15, 48 h; how it was run: as §1
SNB-75 = experiment: Antitumor activity against human SNB75 cells after 48 hrs by sulforhodamine B assay; details: SNB-75, 48 h; how it was run: as §2
SF-268 = experiment: Antitumor activity against human SF268 cells after 48 hrs by sulforhodamine B assay; details: SF-268, 48 h; how it was run: as §2
K562 = experiment: Antitumor activity against human K562 cells after 48 hrs by sulforhodamine B assay; details: K562, 48 h; how it was run: as §1
SF-295 = experiment: Antitumor activity against human SF295 cells after 48 hrs by sulforhodamine B assay; details: SF-295, 48 h; how it was run: as §2
M14 = experiment: Antitumor activity against human M14 cells after 48 hrs by sulforhodamine B assay; details: M14, 48 h; how it was run: as §1
SNB-19 = experiment: Antitumor activity against human SNB19 cells after 48 hrs by sulforhodamine B assay; details: SNB-19, 48 h; how it was run: as §2
[1] = Antitumor activity against human […] cells at 10 uM after 48 hrs by sulforhodamine B assay relative to control; details: values are per cent of control
How it was run: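 NCI panel lines were grown in RPMI-1640 with 5% FBS and 2 mM L-glutamine and seeded at 5000–40,000 cells/well according to doubling time. After 24 h at 37 °C, 5% CO2, one dose from a DMSO stock was added for 48 h. Cells were TCA-fixed (10% final adherent, 16% suspension), SRB-stained and read at 515 nm. Percent growth is relative to untreated control.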

Malme-3M = experiment: Antitumor activity against human MALME-3M cells after 48 hrs by sulforhodamine B assay; how it was run: as §1
LOX IMVI = experiment: Antitumor activity against human LOXIMVI cells after 48 hrs by sulforhodamine B assay; how it was run: as §1
T47D = experiment: Antitumor activity against human T47D cells after 48 hrs by sulforhodamine B assay; how it was run: as §3
NCI-H460 = experiment: Antitumor activity against human NCI-H460 cells after 48 hrs by sulforhodamine B assay; details: NCI-H460, 48 h; how it was run: as §2
SK-MEL-2 = experiment: Antitumor activity against human SK-MEL-2 cells after 48 hrs by sulforhodamine B assay; details: SK-MEL-2, 48 h; how it was run: as §2
786-0 = experiment: Antitumor activity against human 786-0 cells after 48 hrs by sulforhodamine B assay; details: 786-0, 48 h; how it was run: as §1
UO-31 = experiment: Antitumor activity against human UO31 cells after 48 hrs by sulforhodamine B assay; details: UO-31, 48 h; how it was run: as §3
PC-3 = experiment: Antitumor activity against human PC3 cells after 48 hrs by sulforhodamine B assay; details: PC-3, 48 h; how it was run: as §2
OVCAR-3 = experiment: Antitumor activity against human OVCAR-3 cells after 48 hrs by sulforhodamine B assay; details: OVCAR-3, 48 h; how it was run: as §2
MCF7 = experiment: Antitumor activity against human MCF7 cells after 48 hrs by sulforhodamine B assay; details: MCF7, 48 h; how it was run: as §1
SW-620 = experiment: Antitumor activity against human SW620 cells after 48 hrs by sulforhodamine B assay; details: SW-620, 48 h; how it was run: as §3
CCRF-CEM = experiment: Antitumor activity against human CCRF-CEM cells after 48 hrs by sulforhodamine B assay; how it was run: as §1
SF-539 = experiment: Antitumor activity against human SF539 cells after 48 hrs by sulforhodamine B assay; details: SF-539, 48 h; how it was run: as §2
NCI-H522 = experiment: Antitumor activity against human NCI-H522 cells after 48 hrs by sulforhodamine B assay; details: NCI-H522, 48 h; how it was run: as §2

What does the source list for `COc1ccc(NC(=O)Nc2ccccc2OCCCOc2ccccc2NC(=O)Nc2ccc(OC)cc2)cc1`?
GI50 (KM12): > 100 µM; TGI (KM12): > 100 µM; GI50 (NCI-H226): > 100 µM; TGI (NCI-H226): > 100 µM; GI50 (OVCAR-4): > 100 µM; TGI (OVCAR-4): > 100 µM; GI50 (UACC-257): > 100 µM; TGI (UACC-257): > 100 µM; GI50 (SK-MEL-5): > 100 µM; TGI (SK-MEL-5): > 100 µM; GI50 (NCI-H23): 12.4 µM; TGI (NCI-H23): > 100 µM; GI50 (BT-549): 1.5 µM; TGI (BT-549): 29.2 µM; GI50 (CAKI-1): > 100 µM; TGI (CAKI-1): > 100 µM; GI50 (HT-29): > 100 µM; TGI (HT-29): > 100 µM; GI50 (UACC-62): > 100 µM; TGI (UACC-62): > 100 µM; GI50 (HCT-15): > 100 µM; TGI (HCT-15): > 100 µM; GI50 (SNB-75): 1.5 µM; TGI (SNB-75): 5.3 µM; GI50 (SF-268): 7.3 µM; TGI (SF-268): > 100 µM; GI50 (K562): 31.7 µM; TGI (K562): > 100 µM; GI50 (SF-295): 29.9 µM; TGI (SF-295): > 100 µM; GI50 (M14): 45.7 µM; TGI (M14): > 100 µM; GI50 (SNB-19): 4.3 µM; TGI (SNB-19): 26.1 µM; growth, % of control at 10 µM [1]: 77%; GI50 (Malme-3M): 0.3 µM; TGI (Malme-3M): 5.3 µM; GI50 (LOX IMVI): > 100 µM; TGI (LOX IMVI): > 100 µM; GI50 (T47D): > 100 µM; TGI (T47D): > 100 µM; GI50 (NCI-H460): > 100 µM; TGI (NCI-H460): > 100 µM; GI50 (SK-MEL-2): > 100 µM; TGI (SK-MEL-2): > 100 µM; TGI (786-0): > 100 µM; GI50 (UO-31): > 100 µM; TGI (UO-31): > 100 µM; GI50 (PC-3): > 100 µM; TGI (PC-3): > 100 µM; GI50 (OVCAR-3): > 100 µM; TGI (OVCAR-3): > 100 µM; GI50 (MCF7): > 100 µM; TGI (MCF7): > 100 µM; GI50 (SW-620): > 100 µM; TGI (SW-620): > 100 µM; GI50 (CCRF-CEM): 14.4 µM; TGI (CCRF-CEM): 78.9 µM; GI50 (SF-539): 3.4 µM; TGI (SF-539): > 100 µM; GI50 (NCI-H522): > 100 µM; TGI (NCI-H522): > 100 µM
